Measured values from different studies.
Lines come from different studies, so protocols differ.
CDK4 with cyclin D1: Cyclin-dependent kinase 4, with cyclin D1 (CDK4, Homo sapiens, UniProt P11802)
CDK4 with cyclin D3: Cyclin-dependent kinase 4, with cyclin D3 (CDK4, Homo sapiens, UniProt P11802)
CDK4: Cyclin-dependent kinase 4 (CDK4, Homo sapiens, UniProt P11802)

CN(CCCC(F)(F)F)c1nccc(-c2cnn3ncccc23)n1
remaining binding (CDK4 with cyclin D1; binding; 1 µM): 61%

O=C(O)[C@@H]1[C@@H](Cn2nnc3ccccc3c2=O)CC[C@H]1C(=O)c1ccc(OCCC2CCOCC2)cc1
remaining binding (CDK4 with cyclin D3; cell-free assay, competition with immobilised ligand; 1 µM): 83%

Cc1cnc(Nc2ccc(C(=O)N3CCC(N4CCCC4)CC3)cc2)nc1-c1cc2ccccc2s1
remaining binding (CDK4 with cyclin D3; binding, competition with immobilised ligand; 1 µM): 2.7%

Nc1ncc2c(n1)-c1c([nH]c3ccc(C#CC4CC4)cc13)CCCC2
remaining binding (CDK4; binding, competition with immobilised ligand; 1 µM): 84%

O=C(c1ccc(Nc2nccc(-c3cc4ccccc4s3)n2)cc1)N1CCC(N2CCCC2)CC1
remaining binding (CDK4; binding, competition with immobilised ligand; 1 µM): 88%

O=C(Nc1c[nH]nc1C(=O)NC1CCNCC1)c1cc(F)cc(F)c1
remaining binding (CDK4; binding, competition with immobilised ligand; 1 µM): 100%

N[C@@H]1CCN(c2nccc(-c3cnn4ncccc34)n2)C1
remaining binding (CDK4 with cyclin D3; binding; 1 µM): 100%

COc1ncc2cc3ccccc3nc2c1C#N
remaining binding (CDK4; cell-free assay, competition with immobilised ligand; 5 µM): 74%

O=C(Nc1cnc(Oc2ccc(F)cc2)nc1)N1CCc2ncccc2[C@@H]1c1ccc(F)cc1
remaining binding (CDK4 with cyclin D1; cell-free assay, competition with immobilised ligand; 1 µM): 100%

O=C(NCCCN1CCOCC1)c1ccc(Nc2nccc(-c3cc4ccccc4s3)n2)cc1
remaining binding (CDK4 with cyclin D1; binding, competition with immobilised ligand; 1 µM): 83%

COc1ccnn2ncc(-c3ccnc(N(C)C)n3)c12
remaining binding (CDK4 with cyclin D1; binding; 1 µM): 97%

O=C(NC[C@@H]1[C@H]2CN(C(=O)OCc3cc(C(F)(F)F)cc(C(F)(F)F)c3)C[C@@H]12)c1ccc2[nH]nnc2c1
remaining binding (CDK4 with cyclin D1; cell-free assay, competition with immobilised ligand; 1 µM): 100%

FC(F)(F)Oc1cccc(-c2cnc3ccc(-c4ccncc4)nn23)c1
remaining binding (CDK4 with cyclin D1; cell-free assay, competition with immobilised ligand; 5 µM): 46%

COc1cnc(Nc2cccc(S(N)(=O)=O)c2)nc1N1CCN(c2ccccc2)C(=O)C1
remaining binding (CDK4 with cyclin D3; binding, competition with immobilised ligand; 1 µM): 87%

CCCOc1ccc([C@@H]2[C@@H](C(=O)O)[C@H](c3ccc4c(c3)OCO4)CN2CC(=O)Nc2c(CC)cccc2CC)cc1
remaining binding (CDK4; cell-free assay, competition with immobilised ligand; 1 µM): 84%

C[C@@H]1CCN(c2nccc(-c3cnn4ncccc34)n2)C1
remaining binding (CDK4; binding; 1 µM): 79%

Cc1c(NC(=O)c2cc(C(N)=O)nc3cc(F)ccc23)c(C(F)(F)F)nn1Cc1ccc(C#N)cc1
remaining binding (CDK4 with cyclin D3; cell-free assay, competition with immobilised ligand; 1 µM): 81%

CN(C)c1nccc(-c2cnn3ncccc23)n1
remaining binding (CDK4; binding; 1 µM): 92%

CN(C)CC#Cc1ccc(OCCCc2sc(N3CCc4cccc(C(=O)Nc5nc6ccccc6s5)c4C3)nc2C(=O)O)c(F)c1
remaining binding (CDK4 with cyclin D3; cell-free assay, competition with immobilised ligand; 1 µM): 100%

COc1cnc(Nc2cccc(S(N)(=O)=O)c2)nc1N1CCN(c2ccccc2)CC1
remaining binding (CDK4 with cyclin D1; binding, competition with immobilised ligand; 1 µM): 78%
